Our source for the activation values is PubChem BioAssay AID686992 (Broad Institute, 2013).

Molecules are shown by their SMILES. The campaign covered roughly 260,000 compounds. About 960 (0.37%) were called active. For the sample, actives were picked, then their nearest neighbours and some compounds at random. Values without a mark were called inactive.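 The calls were made as follows: active = mean E-selectin-positive cell signal at least 10% of the positive control, reached in at least 60% of replicates, without over 20% cell loss; inconclusive = no rule given, readout overlaps actives, possibly toxicity-flagged; inactive = the rest, including those meeting only one limit.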

E-selectin (Homo sapiens), sequence (P16581 whole entry, looked up): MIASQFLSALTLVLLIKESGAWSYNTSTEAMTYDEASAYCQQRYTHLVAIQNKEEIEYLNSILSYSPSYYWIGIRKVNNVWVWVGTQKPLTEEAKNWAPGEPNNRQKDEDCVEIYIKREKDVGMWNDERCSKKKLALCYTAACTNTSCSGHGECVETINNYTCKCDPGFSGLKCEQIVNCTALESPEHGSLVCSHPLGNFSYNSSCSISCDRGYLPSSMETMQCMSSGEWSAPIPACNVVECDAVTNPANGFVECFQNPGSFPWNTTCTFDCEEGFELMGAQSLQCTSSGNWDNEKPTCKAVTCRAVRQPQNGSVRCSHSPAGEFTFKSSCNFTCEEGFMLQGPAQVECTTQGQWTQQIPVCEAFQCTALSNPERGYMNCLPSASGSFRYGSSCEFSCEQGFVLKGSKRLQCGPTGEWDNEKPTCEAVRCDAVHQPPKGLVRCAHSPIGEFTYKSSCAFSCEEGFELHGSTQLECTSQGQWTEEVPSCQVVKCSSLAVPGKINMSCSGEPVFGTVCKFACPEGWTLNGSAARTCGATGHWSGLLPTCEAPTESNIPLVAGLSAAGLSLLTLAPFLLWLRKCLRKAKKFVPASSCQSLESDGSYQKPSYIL

The test addresses E-selectin (Homo sapiens) (UniProt P16581). Description: E-selectin induction in HUVECs, primary screen, imaging, HUVEC, immunofluorescence imaging, single point (AID 686992).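 Also: signal is the percent of cells scored E-selectin positive by PE staining.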 The conditions noted are these: at 7.58 µM, hits give high values, normalized: neutral wells 0, TNF-alpha wells 100. In outline:
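material = human umbilical vein endothelial cells (HUVEC), E-selectin induction | quantity = 3,000 cells/well | medium = EGM-2 growth medium on 0.1% gelatin-coated wells | technique = immunofluorescence imaging | read-out basis = % PE-positive cells | control set = TNF-alpha positive control, DMSO neutral control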
Consider `COc1cccc(-c2cc3nc(NCCOc4ccccc4Cl)n(C)c(=O)c3s2)c1`, for which the activation was -0.11%.

Consider `Cc1cc2nc(-c3ccc(F)cc3)c(Cc3ccsc3)n2c(C)c1Br`, for which the activation was 0.0835%.

For the molecule `COc1ccc(-c2ccccc2[C@H]2[C@@H](C#N)N(C(=O)C3CCC3)[C@@H]2CO)cc1`, the activation is -0.0965%.

For `Cc1ccc(Nc2nc(Cl)c(C=O)s2)cc1`, the activation was 48.9% (active).

On to `CSc1ccc(CN2CCC2(C)C(=O)NCc2ccccc2Br)cc1` (stereo unspecified), for which the activation was -0.129%.

For `O=C1[C@@H](c2ccccc2)[C@@H](c2ccccc2)N1c1ccccc1`, the activation was -0.064%.

With `COc1ccc(S(=O)(=O)N(C)C[C@H]2Oc3ccc(NC(=O)Nc4c(C)noc4C)cc3CC(=O)N([C@@H](C)CO)C[C@H]2C)cc1`, the activation is -4.24%.

As to `O=C(NC(=S)Nc1ncccn1)c1ccccc1Br`, the activation was -0.09%.

Turning to `O=C(C[C@@H]1C[C@H]2c3cc(NC(=O)NC4CCCC4)ccc3O[C@H]2[C@@H](CO)O1)NC1CCCCC1`, the activation is 0.37%.

As for `COc1ccc(S(=O)(=O)N2C[C@H](O)COC[C@@H]3O[C@H](CC(=O)NCCN4CCCCC4)CC[C@H]32)cc1`, the activation is 0.128%.

Regarding `O=C(COC(=O)CCc1c[nH]c2ccccc12)Nc1cccc(Cl)c1`, the activation was 5.9%.

On to `CN1C(=O)C(Br)(Br)CC1c1cccnc1` (stereo unspecified), for which the activation is 0.457%.

As to `Cc1ccc(CSc2nc(-c3ccccc3)c(C#N)c(=O)[nH]2)cc1`, the activation is 2.35%.

`CC(C)C(c1nnnn1C1CCCCC1)N1CCN(C(=O)c2ccco2)CC1` (stereo unspecified): the activation is 39.5% (active).

In the case of `C[C@H](CO)N1C[C@H](C)[C@H](CN(C)C(=O)Nc2ccc(F)cc2)Oc2c(NC(=O)c3cnccn3)cccc2C1=O`, the activation was 0.893%.

As for `CCOC(=O)[C@]12CCC=C1N(Cc1ccco1)C(=O)[C@H](CC(=O)NCc1cccc(C(F)(F)F)c1)C2`, the activation is -0.145%.

Regarding `CCN1C(=O)N[C@@H]2C[C@H](C(=O)N3CCCC3)[C@H](C)[C@H](c3ccccc3)C[C@@H]21`, the activation is -0.199%.

On to `Cc1ccc(C(=O)NCC(=O)NCc2cc(=O)n(C)c(=O)n2C)cc1`, for which the activation is 0.0495%.

Turning to `COCCCn1c(-c2cccs2)nc2nc3ccccc3nc21`, the activation is 42.8% (active).

In the case of `CNC(=O)C1CN(C(=O)c2cccc(S(=O)(=O)N3CCc4ccccc43)c2)c2ccccc2O1` (stereo unspecified), the activation was -0.207%.

For `Cn1cnc(S(=O)(=O)N2C[C@@H](O)COC[C@H]3O[C@@H](CC(=O)NCc4ccc(F)cc4)CC[C@@H]32)c1`, the activation was -0.0625%.

Turning to `CCOC(=O)C1CSCCS(=O)(=O)N1Cc1ccc(Cl)cc1` (stereo unspecified), the activation is 0.0275%.

`CC1CC(=O)Nc2ccccc2N1S(=O)(=O)c1cccs1` (stereo unspecified): the activation is 28.3% (active).

For `Cc1noc(C)c1NC(=O)Nc1ccc2c(c1)CC(=O)N([C@@H](C)CO)C[C@@H](C)[C@@H](CN(C)Cc1ccc(Cl)c(Cl)c1)O2`, the activation was 449% (active).

In the case of `CCOc1cnc(C(=O)NNC(=O)c2ccccc2Br)o1`, the activation is 180% (active).

Turning to `CC1(C)OC(=O)C2=C(C[C@@H](C3CCCC3)O[C@@H]2c2ccc(Cl)cc2)O1`, the activation is -0.0095%.

Consider `COc1ccc(C(C)(O)c2nc(-c3cc(F)cc(F)c3)cs2)cc1` (stereo unspecified), for which the activation was 0.357%.

Take `CC[C@@H](C)[C@H](NC(=O)CCc1c(C)c2cc3c4c(oc3c(C)c2oc1=O)CCCC4)C(=O)O`: the activation was -0.004%.

`C[C@@H]1CN([C@H](C)CO)C(=O)c2cccc(NC(=O)c3cnccn3)c2O[C@@H]1CN(C)Cc1ccncc1`: the activation is -11.9%.

`Cc1ccc(S(=O)(=O)N(C)C[C@@H]2Oc3c(NC(=O)Nc4ccccc4)cccc3C(=O)N([C@H](C)CO)C[C@H]2C)cc1`: the activation is 0.069%.

Turning to `CC1COc2ccccc2N1S(=O)(=O)c1ccccc1` (stereo unspecified), the activation was 0.485%.

With `COC(=O)C[C@H]1CC[C@@H](NC(=O)c2ccccc2)[C@@H](CO)O1`, the activation was -0.322%.

As for `C[C@H](CO)N1C[C@H](C)[C@@H](CN(C)Cc2ccc(C(F)(F)F)cc2)Oc2ccc(NC(=O)CCC(F)(F)F)cc2C1=O`, the activation was 63.1% (active).

As to `O=S(=O)(NCC1CC1)c1ccc(F)c(Cl)c1`, the activation was -0.0605%.

Turning to `COc1ccc(S(=O)(=O)N(C)C[C@H]2Oc3ccc(NC(=O)Nc4c(C)noc4C)cc3C(=O)N([C@@H](C)CO)C[C@@H]2C)cc1`, the activation was 43.2% (active).

For the molecule `C[C@H]1CN([C@@H](C)CO)C(=O)Cc2cc(NS(C)(=O)=O)ccc2O[C@@H]1CN(C)S(=O)(=O)c1cccs1`, the activation is -0.124%.

As to `NC1=NC2(CCCCC2)N(c2ccc(F)cc2F)C(N)=N1`, the activation was 522% (active).

`CCNC(=O)CC1C(=O)N(c2ccc(OC)cc2)C(=O)N1CCOC` (stereo unspecified): the activation was 35.7% (active).

For the molecule `COC(=O)[C@@H]1[C@@H](CO)[C@@H]2Cn3c(ccc(-c4ccc(OC)cc4)c3=O)[C@@H]2N1C`, the activation was 0.459%.

In the case of `C[C@H]1CN([C@@H](C)CO)C(=O)Cc2cc(NC(=O)Cn3cnnn3)ccc2O[C@H]1CN(C)Cc1ccc(C(=O)O)cc1`, the activation is -4.49%.

Take `O=C(c1ccccn1)N1CC2(C1)[C@@H](c1ccccc1)[C@@H](CO)N2C(=O)C1CCCCC1`: the activation is 1.98%.

In the case of `COC(=O)C[C@H]1CC[C@H]2[C@@H](COc3ccc(NC(=O)C4CC4)cc3C(=O)N2C)O1`, the activation is 84.9% (active).

In the case of `COC(=O)C[C@H]1CC[C@H]2[C@H](COc3ccc(NC(=O)C4CC4)cc3C(=O)N2C)O1`, the activation was -0.049%.

Regarding `O=Cc1cn(Cc2ccccc2)nc1-c1cccnc1`, the activation is 2.7%.

As to `COc1ccc2c(c1)c(=Cc1ccc(N(C)C)cc1)c1cc(-c3ccccc3)[n+](C)n12`, the activation is 197% (active).

On to `O=C(CN1CCOCC1)NC[C@@H]1N[C@@H](CO)[C@@H]1c1ccc(-c2ccccc2)cc1`, for which the activation is 0.253%.

As for `CCCCSCCCNC(=O)C1CCC(CNS(=O)(=O)c2ccc(NC(C)=O)cc2)CC1` (stereo unspecified), the activation is 58.2% (active).

As to `Cc1nc(CN(C)C(=O)CC2C(=O)NCCN2Cc2ccc(F)cc2)cs1` (stereo unspecified), the activation was -0.598%.

For `Cc1c(C(=O)Nc2cccc(-c3nnc4n3CCCCC4)c2)oc2ccccc12`, the activation is -1.41%.

In the case of `Cc1noc(C)c1NC(=O)Nc1ccc2c(c1)C(=O)N([C@@H](C)CO)C[C@H](C)[C@H](CN(C)S(=O)(=O)c1ccc(Cl)cc1)O2`, the activation was -0.247%.

For `O=C(CNS(=O)(=O)c1ccccc1)N1CCN(C(=O)c2ccco2)CC1`, the activation was 0.056%.

As for `COc1ccc(C2c3[nH]c4ccccc4c3C[C@H]3C(=O)N(CC(C)C)CC(=O)N23)c(OC)c1` (stereo partly specified), the activation was 61.1% (active).

Regarding `CCc1ccc(N2CC(C(=O)Nc3ccc(S(=O)(=O)Nc4nccs4)cc3)CC2=O)cc1` (stereo unspecified), the activation was 0.004%.

Consider `O=S1(=O)CCN(C2CCCCCCCCCCC2)CC1`, for which the activation was -0.851%.

On to `COCC(=O)N1[C@H](C(=O)N2CCN(C)CC2)[C@@H](CO)[C@@H]2Cn3c(ccc(C4=CCCC4)c3=O)[C@@H]21`, for which the activation is 0.129%.

`CC(C)NC(=O)Nc1ccc2c(c1)C(=O)N([C@@H](C)CO)C[C@@H](C)[C@H](CN(C)Cc1ccc(-c3ccccc3)cc1)O2`: the activation is 0.764%.

Take `C[C@@H]1CN([C@H](C)CO)C(=O)c2cccc(NC(=O)Nc3ccccc3)c2O[C@@H]1CN(C)C(=O)NC1CCCCC1`: the activation was 0.168%.

Turning to `CCCCNC(=O)c1ccccc1NC(=O)C1=C(C)OCCS1`, the activation is 0.108%.

For `CCNS(=O)(=O)c1ccc(CCC(=O)N2CCN(c3ccc(OC)cc3)CC2)cc1`, the activation is 31.3% (active).

Consider `Cc1cc(N2CCN(C(=O)OC(C)(C)C)C[C@H]2C)ccc1N1CCN(Cc2ccccc2)[C@H](C)C1`, for which the activation is 0.115%.

On to `CCC(=O)N1CC2(C1)[C@H](c1ccc(-c3ccc(C)cc3)cc1)[C@H](CO)N2S(C)(=O)=O`, for which the activation is -0.277%.

`CC(C)C[C@H]1CN([C@@H](Cc2ccccc2)CN2CCC[C@@H]2CN2C(=O)C(=O)NC[C@@H]2Cc2ccc(O)cc2)C(=O)C(=O)N1CCc1ccccc1`: the activation is 9.99%.

For the molecule `C[C@@H]1CN([C@H](C)CO)C(=O)c2cc(Br)cnc2O[C@@H]1CN(C)C(=O)C1CC1`, the activation is 118% (active).

`CC(=O)N1C[C@@H](CO)[C@@H](N(C)C(=O)C(C)(C)C)C[C@H]1c1ccccc1Br`: the activation is -0.326%.

Turning to `Cc1noc(C)c1NC(=O)Nc1ccc2c(c1)CC(=O)N([C@H](C)CO)C[C@@H](C)[C@@H](CN(C)Cc1ccc(C(F)(F)F)cc1)O2`, the activation is -0.087%.

As for `C[C@@H]1CN([C@H](C)CO)C(=O)c2c(c3ccccc3n2C)-c2ccccc2CO[C@@H]1CN(C)Cc1ccc(F)cc1`, the activation is -0.183%.

For `COc1ccc(CCN2C(=O)N(c3ccc(OC)cc3)C(=O)C2CC(=O)Nc2ccc(OC)cc2)cc1` (stereo unspecified), the activation is 4.19%.

Turning to `C[C@@H]1CN([C@@H](C)CO)C(=O)Cc2cc(NC(=O)CCC(F)(F)F)ccc2O[C@@H]1CN(C)C(=O)Nc1cccc2ccccc12`, the activation was 0.23%.

With `O=C(NC[C@H]1[C@@H](c2ccccc2)[C@H](CO)N1CC1CC1)c1cccnc1`, the activation is 0.036%.

With `CO[C@H]1CN(C)C(=O)c2ccc(NC(=O)CC(F)(F)F)cc2OC[C@H](C)N(C(=O)C2CC2)C[C@H]1C`, the activation was -0.112%.

Turning to `CC1=C(C(=O)N2CCOCC2)CC(CC(=O)NCc2ccco2)C(=O)N1Cc1ccc(F)cc1` (stereo unspecified), the activation was 8.96%.

In the case of `COc1ccc(S(=O)(=O)N(C)C[C@@H]2Oc3ccc(NC(=O)Nc4c(C)noc4C)cc3C(=O)N([C@H](C)CO)C[C@@H]2C)cc1`, the activation was -0.053%.

With `C[C@@H]1CN([C@H](C)CO)C(=O)c2cc(NC(=O)Nc3ccc4c(c3)OCO4)ccc2O[C@@H]1CN(C)Cc1ccc(C(F)(F)F)cc1`, the activation is 0.0795%.

On to `CO[C@H]1CN(C)C(=O)c2ccc(NC(C)=O)cc2OC[C@@H](C)N(C(=O)c2ccncc2)C[C@@H]1C`, for which the activation is 0.486%.

As for `Cc1ccc(C)c(NC(=O)CN(C)C(=O)COc2ccc3ccccc3c2)c1`, the activation was -0.121%.

Consider `CCCc1ccc(OCCNC(=O)c2ccccc2Br)cc1`, for which the activation was 0.473%.
